Numbering of substitutions follows the chain as printed.
Legend:
[1] = biological target: T1, BcTSPO 23/35 double-cysteine variant (Bacillus cereus, UniProt Q81BL7, C107S/L35C/V23C); assay: PpIX degradation activity assay; type: biochemical; conditions: TSPO 23/35 in nanodiscs, PpIX:TSPO 1:1
T1 sequence (Q81BL7 1-153 V23C/L35C/C107S): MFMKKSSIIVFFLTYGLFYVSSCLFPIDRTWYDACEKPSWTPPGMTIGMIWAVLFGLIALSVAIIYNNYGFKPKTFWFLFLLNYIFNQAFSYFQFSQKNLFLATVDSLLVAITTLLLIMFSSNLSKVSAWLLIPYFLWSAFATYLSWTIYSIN
Outline: (§1)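 His10-tagged Bacillus cereus TSPO (C107S cysteine-free background) was expressed in E. coli BL21(DE3) pLysS, Ni-purified in β-DDM, then reconstituted into MSP1D1 nanodiscs with POPC:POPE 60:40 (TSPO/MSP/lipid/cholate 1/4/270/540). PpIX and loaded nanodiscs were mixed 1:1 molar in a 1 mm quartz cuvette. Emission at 633 nm was recorded in pulses of 60 s continuous illumination. V0 was taken as the absolute slope of a linear fit to the first three points (~120 s). Triplicate, mean ± SE.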

[2] = biological target: T2, BcTSPO 23/151 double-cysteine variant (Bacillus cereus, UniProt Q81BL7, C107S/S151C/V23C); assay: PpIX degradation activity assay; type: biochemical; conditions: TSPO 23/151 in nanodiscs, PpIX:TSPO 1:1
T2 sequence (Q81BL7 1-153 V23C/C107S/S151C): T1 sequence (Q81BL7 1-153 V23C/L35C/C107S) with C35L, S151C
Outline: as §1

BcTSPO 34/151-D33P [3] = biological target: T3, BcTSPO 34/151-D33P (Bacillus cereus, UniProt Q81BL7, A34C/C107S/D33P/S151C); assay: Tryptophan fluorescence quenching binding assay; conditions: detergent-solubilized TSPO 34/151-D33P; in words
T3 sequence (Q81BL7 1-153 D33P/A34C/C107S/S151C): T1 sequence (Q81BL7 1-153 V23C/L35C/C107S) with C23V, D33P, A34C, C35L, S151C

BcTSPO 34/151-W138F [4] = biological target: T4, BcTSPO 34/151-W138F (Bacillus cereus, UniProt Q81BL7, A34C/C107S/S151C/W138F); assay: PpIX degradation activity assay; type: biochemical; conditions: TSPO 34/151-W138F in nanodiscs, PpIX:TSPO 1:1
T4 sequence (Q81BL7 1-153 A34C/C107S/W138F/S151C): T1 sequence (Q81BL7 1-153 V23C/L35C/C107S) with C23V, A34C, C35L, W138F, S151C
Outline: as §1

BcTSPO 34/102-D33P [5] = biological target: T5, BcTSPO 34/102-D33P (Bacillus cereus, UniProt Q81BL7, A34C/C107S/D33P/L102C); assay: Tryptophan fluorescence quenching binding assay; conditions: detergent-solubilized TSPO 34/102-D33P; in words
T5 sequence (Q81BL7 1-153 D33P/A34C/L102C/C107S): T1 sequence (Q81BL7 1-153 V23C/L35C/C107S) with C23V, D33P, A34C, C35L, L102C

BcTSPO W138F [6] = biological target: T6, BcTSPO W138F (Bacillus cereus, UniProt Q81BL7, C107S/W138F); assay: Tryptophan fluorescence quenching binding assay; conditions: detergent-solubilized TSPO W138F; in words
T6 sequence (Q81BL7 1-153 C107S/W138F): T1 sequence (Q81BL7 1-153 V23C/L35C/C107S) with C23V, C35L, W138F

BcTSPO 34/102-K98E [7] = biological target: T7, BcTSPO 34/102-K98E (Bacillus cereus, UniProt Q81BL7, A34C/C107S/K98E/L102C); assay: Tryptophan fluorescence quenching binding assay; conditions: detergent-solubilized TSPO 34/102-K98E; in words
T7 sequence (Q81BL7 1-153 A34C/K98E/L102C/C107S): T1 sequence (Q81BL7 1-153 V23C/L35C/C107S) with C23V, A34C, C35L, K98E, L102C

BcTSPO 34/102-K98E [8] = biological target: T7, BcTSPO 34/102-K98E; assay: PpIX degradation activity assay; type: biochemical; conditions: TSPO 34/102-K98E in nanodiscs, PpIX:TSPO 1:1
Outline: as §1

BcTSPO W138F [9] = biological target: T6, BcTSPO W138F; assay: PpIX degradation activity assay; type: biochemical; conditions: TSPO W138F in nanodiscs, PpIX:TSPO 1:1
Outline: as §1

BcTSPO 34/151-K98E [10] = biological target: T8, BcTSPO 34/151-K98E (Bacillus cereus, UniProt Q81BL7, A34C/C107S/K98E/S151C); assay: PpIX degradation activity assay; type: biochemical; conditions: TSPO 34/151-K98E in nanodiscs, PpIX:TSPO 1:1
T8 sequence (Q81BL7 1-153 A34C/K98E/C107S/S151C): T1 sequence (Q81BL7 1-153 V23C/L35C/C107S) with C23V, A34C, C35L, K98E, S151C
Outline: as §1

BcTSPO 34/151-K98E [11] = biological target: T8, BcTSPO 34/151-K98E; assay: Tryptophan fluorescence quenching binding assay; conditions: detergent-solubilized TSPO 34/151-K98E; in words
BcTSPO 34/151-W138F [12] = biological target: T4, BcTSPO 34/151-W138F; assay: Tryptophan fluorescence quenching binding assay; conditions: detergent-solubilized TSPO 34/151-W138F; in words
BcTSPO 34/151-D33P [13] = biological target: T3, BcTSPO 34/151-D33P; assay: PpIX degradation activity assay; type: biochemical; conditions: TSPO 34/151-D33P in nanodiscs, PpIX:TSPO 1:1
Outline: as §1

BcTSPO W51F [14] = biological target: T9, BcTSPO W51F (Bacillus cereus, UniProt Q81BL7, C107S/W51F); assay: PpIX degradation activity assay; type: biochemical; conditions: TSPO W51F in nanodiscs, PpIX:TSPO 1:1
T9 sequence (Q81BL7 1-153 W51F/C107S): T1 sequence (Q81BL7 1-153 V23C/L35C/C107S) with C23V, C35L, W51F
Outline: as §1

WT BcTSPO = biological target: T10, WT BcTSPO (Bacillus cereus, UniProt Q81BL7); assay: PpIX degradation activity assay; type: biochemical; conditions: WT TSPO in nanodiscs, PpIX:TSPO 1:1, light exposure
T10 sequence (Q81BL7 1-153): T1 sequence (Q81BL7 1-153 V23C/L35C/C107S) with C23V, C35L, S107C
Outline: as §1

BcTSPO W51F [15] = biological target: T9, BcTSPO W51F; assay: Tryptophan fluorescence quenching binding assay; conditions: detergent-solubilized TSPO W51F; in words
[16] = biological target: T11, BcTSPO 34/151 double-cysteine variant (Bacillus cereus, UniProt Q81BL7, A34C/C107S/S151C); assay: PpIX degradation activity assay; type: biochemical; conditions: TSPO 34/151 in nanodiscs, PpIX:TSPO 1:1
T11 sequence (Q81BL7 1-153 A34C/C107S/S151C): T1 sequence (Q81BL7 1-153 V23C/L35C/C107S) with C23V, A34C, C35L, S151C
Outline: as §1

[17] = biological target: T12, BcTSPO 34/102 double-cysteine variant (Bacillus cereus, UniProt Q81BL7, A34C/C107S/L102C); assay: PpIX degradation activity assay; type: biochemical; conditions: TSPO 34/102 in nanodiscs, PpIX:TSPO 1:1
T12 sequence (Q81BL7 1-153 A34C/L102C/C107S): T1 sequence (Q81BL7 1-153 V23C/L35C/C107S) with C23V, A34C, C35L, L102C
Outline: as §1

BcTSPO S22C-PEG = assay: Tryptophan fluorescence quenching binding assay; set-up: species or system Bacillus cereus; conditions: DDM-solubilized TSPO S22C conjugated with 5 kDa PEG; higher than WT
[18] = biological target: T1, BcTSPO 23/35 double-cysteine variant; assay: Tryptophan fluorescence quenching binding assay; conditions: detergent-solubilized TSPO 23/35; in words
BcTSPO 34/102-D33P [19] = biological target: T5, BcTSPO 34/102-D33P; assay: PpIX degradation activity assay; type: biochemical; conditions: TSPO 34/102-D33P in nanodiscs, PpIX:TSPO 1:1
Outline: as §1

SMILES: C=CC1=C(C)c2cc3[nH]c(cc4nc(cc5[nH]c(cc1n2)c(C)c5CCC(=O)O)C(CCC(=O)O)=C4C)c(C)c3C=C [PpIX, protoporphyrin IX]
- reaction velocity V0 of PpIX degradation [1]: approximately 5 nM/s
- reaction velocity V0 of PpIX degradation [2]: approximately 17 nM/s
- dissociation constant Kd of PpIX compared with WT (BcTSPO 34/151-D33P [3]): much higher
- reaction velocity V0 of PpIX degradation (BcTSPO 34/151-W138F [4]): below 2 nM/s
- dissociation constant Kd of PpIX compared with WT (BcTSPO 34/102-D33P [5]): much higher
- binding of PpIX compared with WT (BcTSPO W138F [6]): as strongly as WT
- dissociation constant Kd of PpIX compared with WT (BcTSPO 34/102-K98E [7]): much higher
- reaction velocity V0 of PpIX degradation (BcTSPO 34/102-K98E [8]): approximately 5 nM/s
- reaction velocity V0 of PpIX degradation (BcTSPO W138F [9]): below 2 nM/s
- reaction velocity V0 of PpIX degradation (BcTSPO 34/151-K98E [10]): approximately 5 nM/s
- dissociation constant Kd of PpIX compared with WT (BcTSPO 34/151-K98E [11]): much higher
- binding of PpIX compared with WT (BcTSPO 34/151-W138F [12]): as strongly as WT
- reaction velocity V0 of PpIX degradation (BcTSPO 34/151-D33P [13]): approximately 5 nM/s
- reaction velocity V0 of PpIX degradation (BcTSPO W51F [14]): approximately 5 nM/s
- reaction velocity V0 of PpIX degradation (WT BcTSPO): approximately 17 nM/s
- dissociation constant Kd of PpIX compared with WT (BcTSPO W51F [15]): much higher
- reaction velocity V0 of PpIX degradation [16]: approximately 17 nM/s
- reaction velocity V0 of PpIX degradation [17]: approximately 17 nM/s
- Kd value of S22C-PEG relative to that of WT (BcTSPO S22C-PEG): approximately 10 fold
- dissociation constant Kd of PpIX compared with WT [18]: much higher
- reaction velocity V0 of PpIX degradation (BcTSPO 34/102-D33P [19]): approximately 5 nM/s
